Results: ChEMBL document CHEMBL3112482, “Nonclassical antifolates, part 5. Benzodiazepine analogs as a new class of DHFR inhibitors: synthesis, antitumor testing and molecular modeling study” (Eur J Med Chem, 2014)

Key:
Type in all cases: functional
Malme-3M = assay: Growth inhibition of human MALME-3M cells at 10 uM after 48 hrs; conditions: read-out: GI
In short: (§1)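 Single-dose primary screen in the NCI 60 human tumour cell line panel, run at the NCI facility. The panel covers nine subpanels: leukaemia, non-small cell lung, colon, CNS, melanoma, ovarian, renal, prostate and breast. Read-out was percent growth of treated cells, shown as a mean graph and reported as percent growth inhibition.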

U-251 = assay: Growth inhibition of human U251 cells at 10 uM after 48 hrs; conditions: U-251, 48 h, read-out: GI
In short: (§2)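 NCI 60-cell-line disease-oriented human tumor panel, single-dose primary screen at 10 µM. Data given as mean-graph percent growth of treated cells, reported as percent growth inhibition (GI %).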

SF-295 = assay: Growth inhibition of human SF295 cells at 10 uM after 48 hrs; conditions: SF-295, 48 h, read-out: GI; in short: as §2
KM12 = assay: Growth inhibition of human KM12 cells at 10 uM after 48 hrs; conditions: KM12, 48 h, read-out: GI; in short: as §1
HCT-15 = assay: Growth inhibition of human HCT15 cells at 10 uM after 48 hrs; conditions: HCT-15, 48 h, read-out: GI; in short: as §1
HT-29 = assay: Growth inhibition of human HT-29 cells at 10 uM after 48 hrs; conditions: HT-29, 48 h, read-out: GI; in short: as §1
[1] = Growth inhibition of human HCC2998 cells at 10 uM after 48 hrs; conditions: HCC 2998, 48 h, read-out: GI; in short: as §1
NCI-H460 = assay: Growth inhibition of human NCI-H460 cells at 10 uM after 48 hrs; conditions: NCI-H460, 48 h, read-out: GI; in short: as §1
[2] = Growth inhibition of human HOP92 cells at 10 uM after 48 hrs; conditions: HOP-92, 48 h, read-out: GI; in short: as §1
NCI-H226 = assay: Growth inhibition of human NCI-H226 cells at 10 uM after 48 hrs; conditions: NCI-H226, 48 h, read-out: GI; in short: as §1
HOP-62 = assay: Growth inhibition of human HOP62 cells at 10 uM after 48 hrs; conditions: HOP-62, 48 h, read-out: GI; in short: as §1
A549 = assay: Growth inhibition of human A549 cells at 10 uM after 48 hrs; conditions: A549, 48 h, read-out: GI; in short: as §1
HL-60(TB) = assay: Growth inhibition of human HL-60(TB) cells at 10 uM after 48 hrs; conditions: HL-60, 48 h, read-out: GI
In short: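 NCI 60-cell-line human tumour panel covering nine subpanels (leukaemia, non-small cell lung, colon, CNS, melanoma, ovarian, renal, prostate, breast), run at the NCI facility. Primary screen tested a single dose of each compound. Read-out was percent growth of treated cells versus untreated cells, reported from the mean graph as percentage growth inhibition.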

MDA-MB-468 = assay: Growth inhibition of human MDA-MB-468 cells at 10 uM after 48 hrs; conditions: MDA-MB-468, 48 h, read-out: GI; in short: as §1
BT-549 = assay: Growth inhibition of human BT549 cells at 10 uM after 48 hrs; conditions: BT-549, 48 h, read-out: GI; in short: as §1
SN12C = assay: Growth inhibition of human SN12C cells at 10 uM after 48 hrs; conditions: read-out: GI; in short: as §2
ACHN = assay: Growth inhibition of human ACHN cells at 10 uM after 48 hrs; conditions: read-out: GI; in short: as §1
786-0 = assay: Growth inhibition of human 786-0 cells at 10 uM after 48 hrs; conditions: 786-0, 48 h, read-out: GI; in short: as §1
OVCAR-3 = assay: Growth inhibition of human OVCAR3 cells at 10 uM after 48 hrs; conditions: OVCAR-3, 48 h, read-out: GI; in short: as §1
IGROV-1 = assay: Growth inhibition of human IGROV1 cells at 10 uM after 48 hrs; conditions: IGROV-1, 48 h, read-out: GI; in short: as §1
UACC-62 = assay: Growth inhibition of human UACC62 cells at 10 uM after 48 hrs; conditions: UACC-62, 48 h, read-out: GI; in short: as §2
SK-MEL-5 = assay: Growth inhibition of human SK-MEL-5 cells at 10 uM after 48 hrs; conditions: SK-MEL-5, 48 h, read-out: GI; in short: as §2
[3] = Cytotoxicity against human melanoma cells at 10 uM after 48 hrs; conditions: Melanoma cell; for CC50: read-out: LC50 (the source's name); in short: as §1
[4] = Cytotoxicity against human leukemia cells at 10 uM after 48 hrs; conditions: Leukemia cell
[5] = Cytotoxicity against human non-small cell lung cancer cells at 10 uM after 48 hrs; conditions: Cancer cell lines; for CC50: read-out: LC50 (the source's name); in short: as §1
LOX IMVI = assay: Growth inhibition of human LOXIMVI cells at 10 uM after 48 hrs; conditions: read-out: GI; in short: as §1
HCT-116 = assay: Growth inhibition of human HCT116 cells at 10 uM after 48 hrs; conditions: HCT-116, 48 h, read-out: GI; in short: as §1

| Compound | inhibition of growth at 10 µM (Malme-3M) [%] | inhibition of growth at 10 µM (U-251) [%] | inhibition of growth at 10 µM (SF-295) [%] | inhibition of growth at 10 µM (KM12) [%] | inhibition of growth at 10 µM (HCT-15) [%] | inhibition of growth at 10 µM (HT-29) [%] | inhibition of growth at 10 µM (NCI-H460) [%] | inhibition of growth at 10 µM [2] [%] | inhibition of growth at 10 µM (NCI-H226) [%] | inhibition of growth at 10 µM (HOP-62) [%] | inhibition of growth at 10 µM (A549) [%] | inhibition of growth at 10 µM (HL-60(TB)) [%] | inhibition of growth at 10 µM (BT-549) [%] | inhibition of growth at 10 µM (SN12C) [%] | inhibition of growth at 10 µM (ACHN) [%] | inhibition of growth at 10 µM (786-0) [%] | inhibition of growth at 10 µM (OVCAR-3) [%] | inhibition of growth at 10 µM (IGROV-1) [%] | inhibition of growth at 10 µM (UACC-62) [%] | inhibition of growth at 10 µM (SK-MEL-5) [%] | other results |
| --- | --- | --- | --- | --- | --- | --- | --- | --- | --- | --- | --- | --- | --- | --- | --- | --- | --- | --- | --- | --- | --- |
| Nc1nc2c(c(-c3ccc(Br)cc3)n1)CCC/C2=C\c1ccc(Br)cc1 | < 30 | 65.2 | < 30 | 53 | < 30 | 67.8 | < 30 | < 30 | < 30 | < 30 | < 30 | < 30 | < 30 | < 30 | < 30 | < 30 | < 30 | < 30 | < 30 | < 30 | inhibition of growth at 10 µM [1]: 51.5%; inhibition of growth at 10 µM (MDA-MB-468): < 30% |
| Nc1nc2c(c(-c3ccc(Cl)cc3)n1)CCC/C2=C\c1ccc(Cl)cc1 | < 30 | 86.1 | 32.5 | 97.7 | 41.7 | 92.3 | < 30 | < 30 | < 30 | < 30 | 33.3 | 35.2 | < 30 | < 30 | < 30 | < 30 | 60.9 | < 30 | < 30 | < 30 | GI50 [3]: 15.4 µM; TGI [3]: 36.5 µM; CC50 [3]: 80 µM; GI50 [4]: 7.8 µM; LC50 [4]: > 100 µM; TGI [4]: 61.1 µM; GI50 [5]: 15.2 µM; TGI [5]: 55.7 µM; CC50 [5]: 88.6 µM; inhibition of growth at 10 µM (MDA-MB-468): 37.8% |
| Clc1ccc(/C=C2\CCCC3=C(c4ccc(Cl)cc4)Nc4ccccc4N=C32)cc1 | < 30 | 79.2 | < 30 | 82.7 | 36.4 | 84.1 | < 30 | 39.4 | < 30 | < 30 | < 30 | < 30 | < 30 | < 30 | < 30 | < 30 | 33 | < 30 | < 30 | < 30 | inhibition of growth at 10 µM [1]: < 30%; GI50 [3]: 9.5 µM; TGI [3]: 24.3 µM; CC50 [3]: 64.2 µM; GI50 [4]: 4.1 µM; LC50 [4]: > 100 µM; TGI [4]: 49.4 µM; GI50 [5]: 9 µM; TGI [5]: 35.2 µM; CC50 [5]: 81.3 µM; inhibition of growth at 10 µM (MDA-MB-468): 40% |
| Cc1nc2c(c(-c3ccc(Cl)cc3)n1)CCC/C2=C\c1ccc(Cl)cc1 | < 30 | 44 | < 30 | 62 | < 30 | 45.6 | < 30 | < 30 | < 30 | < 30 | < 30 | < 30 | 34 | < 30 | < 30 | < 30 | < 30 | < 30 | < 30 | < 30 | inhibition of growth at 10 µM (LOX IMVI): 63.2%; inhibition of growth at 10 µM [1]: 58.5%; inhibition of growth at 10 µM (MDA-MB-468): < 30% |
| COc1ccc(/C=C2\CCCc3c2nc(N)nc3-c2ccc(OC)cc2)cc1 | < 30 | < 30 | < 30 | < 30 | < 30 | < 30 | < 30 | 31.4 | < 30 | < 30 | < 30 | 32.2 | < 30 | < 30 | < 30 | < 30 | < 30 | < 30 | 32.1 | 43.8 | inhibition of growth at 10 µM (LOX IMVI): < 30%; inhibition of growth at 10 µM (HCT-116): < 30%; inhibition of growth at 10 µM [1]: < 30% |
